Data as given in ChEMBL document CHEMBL2311397, “Design and synthesis of cyclopropylamide analogues of combretastatin-A4 as novel microtubule-stabilizing agents” (J Med Chem, 2013).
Calls of active or inactive are those of the source. The rule behind the calls is not given here.

How the values were obtained:
A549 [1] = assay: Antimitotic activity against human A549 cells assessed as cell mitotic arrest at 5 uM after 22 hrs by DAPI/FITC staining-based laser fluorescence confocal microscopic analysis (reference value: 1.1 %); format: functional
A549 [2] = assay: Cell cycle arrest in human A549 cells assessed as accumulation at G2/M phase at 1 uM after 24 hrs by propidium iodide staining-based flow cytometry (reference value: 2.78 %); format: functional
A549 [3] = assay: Cell cycle arrest in human A549 cells assessed as accumulation at G2/M phase at 0.1 uM after 24 hrs by propidium iodide staining-based flow cytometry (reference value: 2.78 %); format: functional
A549 [4] = assay: Cell cycle arrest in human A549 cells assessed as accumulation at S phase at 10 uM after 24 hrs by propidium iodide staining-based flow cytometry (reference value: 9.12 %); format: functional
A549 [5] = assay: Cell cycle arrest in human A549 cells assessed as accumulation at S phase at 5 uM after 24 hrs by propidium iodide staining-based flow cytometry (reference value: 9.12 %); format: functional
A549 [6] = assay: Cell cycle arrest in human A549 cells assessed as accumulation at G1 phase at 10 uM after 24 hrs by propidium iodide staining-based flow cytometry (reference value: 87.56 %); format: functional
A549 [7] = assay: Cell cycle arrest in human A549 cells assessed as accumulation at G1 phase at 5 uM after 24 hrs by propidium iodide staining-based flow cytometry (reference value: 87.56 %); format: functional
A549 [8] = assay: Cell cycle arrest in human A549 cells assessed as accumulation at G1 phase at 1 uM after 24 hrs by propidium iodide staining-based flow cytometry (reference value: 87.56 %); format: functional
A549 [9] = assay: Resistance index, ratio of IC50 for paclitaxel-resistant human A549 cells to IC50 for paclitaxel-sensitive human A549 cells; format: functional
Outline: (§1)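 Log-phase cells (40000–50000 cells/mL) grown in DMEM with 10% fetal calf serum (5% CO2, 37 °C) and exposed 48 h to five concentrations, 3–5 replicates. Read-out was MTT with absorbance at 570 nm; IC50 reported as mean ± SD of three independent experiments. Resistant A549 and HeLa sublines were made by stepwise paclitaxel selection; resistance index = IC50(resistant)/IC50(sensitive).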

HeLa = assay: Cytotoxicity against human HeLa cells after 48 hrs by MTT assay; format: functional, cell-based; conditions: Homo sapiens, HeLa, 48 h; outline: as §1
A549 [10] = assay: Cytotoxicity against human A549 cells after 48 hrs by MTT assay; format: functional, cell-based; conditions: Homo sapiens, A549, 48 h; outline: as §1
A549 [11] = assay: Induction of apoptosis in human A549 cells assessed as viable cells at 1 uM after 24 hrs by annexin V-FITC/propidium iodide staining-based flow cytometry (reference value: 94.08%); format: functional; conditions: A549, 24 h, read-out: Activity
A549 [12] = assay: Induction of apoptosis in human A549 cells assessed as necrotic cells at 10 uM after 24 hrs by annexin V-FITC/propidium iodide staining-based flow cytometry (reference value: 2.76%); format: functional
A549 [13] = assay: Induction of apoptosis in human A549 cells assessed as necrotic cells at 5 uM after 24 hrs by annexin V-FITC/propidium iodide staining-based flow cytometry (reference value: 2.76%); format: functional
A549 [14] = assay: Antitumor activity against human A549 cells xenografted in ig dosed BALB/c nude mouse assessed as tumor growth inhibition measured on day 16; format: functional, organism-based
Outline: (§2)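 Male BALB/c nude mice, 5 weeks old (18–20 g), implanted subcutaneously in the right armpit with A549 tumor fragments (3 mm3). On day 13, at 100–200 mm3, daily intragastric dosing began: 100 or 500 mg/kg test compound, or 30 mg/kg paclitaxel, in Tween-80 diluted with saline. Vehicle given ip. Tumor volume and body weight followed; n = 6; inhibition rate at day 16.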

Mus musculus = assay: Toxicity in human A549 cells xenografted BALB/c nude mouse assessed as change in body weight at 100 to 500 mg/kg, ig; format: organism-based; design: dose 100-500 mg/kg, route intragastric; conditions: in vivo, po; outline: as §2
A549 [15] = assay: Effect on spindle microtubule dynamics in human A549 cells at 10 uM after 22 hrs by DAPI/FITC staining-based laser fluorescence confocal microscopic analysis; format: functional, cell-based
Outline: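 Confocal imaging of A549 cells exposed for 22 h to compound or vehicle (0.2% DMSO final), added at 70% confluency after overnight growth. Fixation followed by 0.5% Triton X-100 permeabilization and 10% goat serum blocking; tubulin stained with FITC anti-α-tubulin (1:100, 2 h, 37 °C), nuclei counterstained with DAPI. Wide-field images taken at 10–15 random slide locations.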

A549 [16] = assay: Effect on chromosomal alteration in human A549 cells at 10 uM after 22 hrs by DAPI/FITC staining-based laser fluorescence confocal microscopic analysis
A549 [17] = assay: Effect on spindle microtubule dynamics in human A549 cells at 10 uM after 22 hrs by DAPI/FITC staining-based laser fluorescence confocal microscopic analysis

SMILES: COc1cc([C@@H]2C[C@]2(CO)C(=O)Nc2ccccc2Cl)cc(OC)c1OC
- Activity (A549 [1]): 53.1%
- Activity (A549 [2]): 51.68%
- Activity (A549 [3]): 12.53%
- Activity (A549 [4]): 10.29%
- Activity (A549 [5]): 10.81%
- Activity (A549 [6]): 9.85%
- Activity (A549 [7]): 28.62%
- Activity (A549 [8]): 38.41%
- Ratio IC50 (A549 [9]): 1.2
- IC50 (HeLa): 8.1 µM
- IC50 (A549 [10]): 4.4 µM
- viability at 1 µM (A549 [11]): 80.2%
- Activity (A549 [12]): 0.83%
- Activity (A549 [13]): 2.04%
- TGI (A549 [14]): Dose-dependent effect
- Activity (Mus musculus): Non-toxic
- Activity (A549 [15]): Active
- Activity (A549 [16]): Active
- Activity (A549 [17]): Active
